From ChEMBL document CHEMBL2417458, “New potent and selective polyfluoroalkyl ketone inhibitors of GVIA calcium-independent phospholipase A2” (Bioorg Med Chem, 2013)

Key:
[1] = molecular target: T1, 85/88 kDa calcium-independent phospholipase A2 (Homo sapiens) (UniProt O60733); assay: Inhibition of human group 6A calcium-independent PLA2 at 0.091 mole fraction in mixed-micelles by modified Dole assay
T1 sequence (whole entry): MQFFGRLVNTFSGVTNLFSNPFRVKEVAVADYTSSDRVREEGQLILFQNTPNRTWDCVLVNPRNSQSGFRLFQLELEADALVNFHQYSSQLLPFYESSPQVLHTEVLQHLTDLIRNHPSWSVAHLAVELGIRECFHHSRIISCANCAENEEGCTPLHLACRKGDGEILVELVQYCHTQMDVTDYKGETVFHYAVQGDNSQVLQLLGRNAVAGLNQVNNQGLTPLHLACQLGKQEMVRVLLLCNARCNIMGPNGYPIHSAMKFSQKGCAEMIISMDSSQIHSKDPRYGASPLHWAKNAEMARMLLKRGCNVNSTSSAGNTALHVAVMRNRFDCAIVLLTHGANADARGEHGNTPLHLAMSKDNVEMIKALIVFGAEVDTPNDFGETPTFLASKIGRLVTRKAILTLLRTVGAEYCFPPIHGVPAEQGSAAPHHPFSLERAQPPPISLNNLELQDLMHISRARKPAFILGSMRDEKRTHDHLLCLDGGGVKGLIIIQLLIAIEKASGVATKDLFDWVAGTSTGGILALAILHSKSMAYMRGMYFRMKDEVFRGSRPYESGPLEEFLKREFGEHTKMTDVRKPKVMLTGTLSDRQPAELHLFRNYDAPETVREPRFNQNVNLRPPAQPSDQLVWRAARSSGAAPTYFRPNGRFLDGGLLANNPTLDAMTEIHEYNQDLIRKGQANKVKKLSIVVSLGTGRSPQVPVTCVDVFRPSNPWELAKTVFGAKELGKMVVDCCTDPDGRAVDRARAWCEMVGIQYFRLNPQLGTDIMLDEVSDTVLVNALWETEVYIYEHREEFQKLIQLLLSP

[2] = molecular target: T2, Phospholipase A2 group V (Homo sapiens) (UniProt P39877); assay: Inhibition of human group 5 secretory PLA2 at 0.091 mole fraction in mixed-micelles by modified Dole assay
T2 sequence (whole entry): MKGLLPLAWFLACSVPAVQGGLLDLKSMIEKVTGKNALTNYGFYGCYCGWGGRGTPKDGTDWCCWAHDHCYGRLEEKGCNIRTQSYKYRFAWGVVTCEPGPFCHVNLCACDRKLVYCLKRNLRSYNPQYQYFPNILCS

[3] = molecular target: T1, 85/88 kDa calcium-independent phospholipase A2 (Homo sapiens); assay: Inhibition of human group 6A calcium-independent PLA2 treated in mixed-micelles by modified Dole assay
Summary of the method: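 Typically 7 mole fractions from 0.00091 to 0.091 were tested. XI(50) is the inhibitor mole fraction giving 50% inhibition, from a symmetrical sigmoidal regression of % inhibition versus log concentration.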

[4] = molecular target: T3, Cytosolic phospholipase A2 (Homo sapiens) (UniProt P47712); assay: Inhibition of human group 4A cytosolic PLA2 at 0.091 mole fraction in mixed-micelles by modified Dole assay
T3 sequence (whole entry): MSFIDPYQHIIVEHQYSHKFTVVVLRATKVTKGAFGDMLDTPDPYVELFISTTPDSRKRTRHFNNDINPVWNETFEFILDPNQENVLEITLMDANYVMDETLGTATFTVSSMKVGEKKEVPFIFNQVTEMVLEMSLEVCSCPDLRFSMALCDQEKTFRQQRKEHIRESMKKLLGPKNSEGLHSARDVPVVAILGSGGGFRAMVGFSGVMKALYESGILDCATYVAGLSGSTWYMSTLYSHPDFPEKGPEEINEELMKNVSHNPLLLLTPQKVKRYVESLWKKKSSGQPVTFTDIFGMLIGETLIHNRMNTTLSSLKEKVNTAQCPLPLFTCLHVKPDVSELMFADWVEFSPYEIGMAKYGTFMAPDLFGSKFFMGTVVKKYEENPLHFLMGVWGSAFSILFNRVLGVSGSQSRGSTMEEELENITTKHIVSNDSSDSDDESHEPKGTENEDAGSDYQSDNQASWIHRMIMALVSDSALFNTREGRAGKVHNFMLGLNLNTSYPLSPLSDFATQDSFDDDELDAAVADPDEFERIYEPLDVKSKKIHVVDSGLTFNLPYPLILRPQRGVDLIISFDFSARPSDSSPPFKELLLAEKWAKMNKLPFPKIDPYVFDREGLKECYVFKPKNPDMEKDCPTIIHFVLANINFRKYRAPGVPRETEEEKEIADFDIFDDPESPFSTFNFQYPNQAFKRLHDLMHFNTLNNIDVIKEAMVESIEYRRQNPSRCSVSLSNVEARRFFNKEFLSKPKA
Summary of the method: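 Buffer was 100 mM HEPES pH 7.5 with 90 μM CaCl2, 2 mM DTT and 0.1 mg/ml BSA. Inhibitor was screened at 0.091 mole fraction. Values are average percent inhibition, and 25% or less was scored as no inhibition.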

[5] = molecular target: T3, Cytosolic phospholipase A2 (Homo sapiens); assay: Inhibition of human group 4A cytosolic PLA2 treated in mixed-micelles by modified Dole assay
Summary of the method: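 Buffer was 100 mM HEPES pH 7.5 containing 90 μM CaCl2, 2 mM DTT and 0.1 mg/ml BSA. About 7 inhibitor mole fractions between 0.00091 and 0.091 were tested. XI(50) came from a symmetrical sigmoidal nonlinear fit of % inhibition versus log inhibitor.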

Row | Compound | inhibition [1] [%] | inhibition [2] [%] | XI50 (mole fraction) [3] | inhibition [4] [%] | XI50 (mole fraction) [5]
1 | O=C(CCCCc1ccc(F)cc1)C(F)(F)C(F)(F)F | 98.2 | 29.3 | 0.0003 | < 25 | 
2 | COc1ccc(CCCCC(=O)C(F)(F)F)c(OC)c1 | 89.6 | < 25 |  | 64.3 | 
3 | O=C(CCCCc1ccc(C(F)(F)F)cc1)C(F)(F)C(F)(F)F | 98.9 | 36.9 | 0.0003 | 62.5 | 
4 | O=C(CCc1ccccc1-c1ccccc1)C(F)(F)F | 75 |  |  | < 25 | 
5 | COc1ccc2cc(CCCCC(=O)C(F)(F)C(F)(F)F)ccc2c1 | 92.5 | 63.1 |  | 54.7 | 
6 | COc1ccc(CCCCC(=O)C(F)(F)C(F)(F)F)cc1OC | 78.3 | < 25 |  | < 25 | 
7 | O=C(CCCCc1cccc2ccccc12)C(F)(F)C(F)(F)C(F)(F)F | 76.7 | 57.8 |  | 60.4 | 
8 | COc1ccccc1CCCCC(=O)C(F)(F)C(F)(F)F | 95.5 | 39.1 | 0.0263 | 30.5 | 
9 | COc1ccc2cc(CCCCC(=O)C(F)(F)F)ccc2c1 | 92.6 | 41.7 |  | 85.5 | 
10 | O=C(CCCCc1ccc(C(F)(F)F)cc1)C(F)(F)F | 99.9 | 30.4 | 0.0002 | 83.9 | 
11 | COc1ccc(CCCCC(=O)C(F)(F)C(F)(F)F)cc1 | 99.8 | 32.8 | 0.0001 | < 25 | 
12 | COc1ccc(CCCCC(=O)C(F)(F)C(F)(F)F)c(OC)c1 | 95.6 | 38.7 | 0.0553 | 35.6 | 
13 | O=C(CCCCc1ccc2c(c1)OCO2)C(F)(F)F | 98.7 | < 25 | 0.0025 | 41.2 | 
14 | O=C(CCCCc1cccc2ccccc12)C(F)(F)C(F)(F)F | 96.4 | 29.4 | 0.0034 | 64 | 
15 | O=C(CCCCc1ccc2c(c1)OCO2)C(F)(F)C(F)(F)F | 99.5 | 29.4 | 0.0019 | 38.3 | 
16 | COc1ccc(CCCCC(=O)C(F)(F)F)cc1 | 99.8 | < 25 | 0.0001 | 54.3 | 
17 | COc1ccc(CCCCC(=O)C(F)(F)F)cc1OC | 62.5 | < 25 |  | 28.8 | 
18 | O=C(CCCCc1ccc(-c2ccccc2)cc1)C(F)(F)C(F)(F)F | 94.6 | 38.3 | 0.0134 | 72.6 | 
19 | COc1ccccc1CCCCC(=O)C(F)(F)F | 82.8 | < 25 |  | 58.9 | 
20 | O=C(CCCCc1cccc2ccccc12)C(F)(F)F | 98.7 | 31.9 | 0.0018 | 77.4 | 
21 | O=C(CCCCc1ccc(F)cc1)C(F)(F)F | 98.5 | < 25 | 0.0002 | 41.4 | 
22 | O=C(CCCCc1ccccc1)C(F)F | 87.4 | < 25 |  | < 25 | 
23 | O=C(CCCc1ccccc1)C(F)F | 86.5 | < 25 |  | < 25 | 
24 | O=C(CCc1ccccc1-c1ccccc1)C(F)(F)C(F)(F)F | 90.4 |  |  | < 25 | 
25 | O=C(CCCCc1ccc(-c2ccccc2)cc1)C(F)(F)F | 97.9 | 40.5 | 0.0189 | 96.5 | 0.0074
